Tested on: MS2 coat protein
Assay: apparent Kd, MS2 coat protein; higher = weaker binding; RNA-MaP array; FMN 200 µM where present
Outline: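 Green signal from SNAP-549-labelled MS2 coat protein was normalised to red-channel RNA signal and to the median Fmax of control clusters. The protein was titrated from 0.7 or 1.5 nM, doubling to 3 µM, without and then with constant ligand, over designs transcribed by stalled E. coli RNA polymerase on Illumina sequencing-chip clusters, in 100 mM Tris-HCl pH 7.5, 80 mM KCl, 4 mM MgCl2, BSA, DTT, yeast tRNA and Tween-20. The apparent Kd is the median of filtered per-cluster binding-curve fits.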

[1] = designed as: ON switch for flavin mononucleotide, no ligand
[2] = ligand present: flavin mononucleotide, designed as: ON switch for flavin mononucleotide
[3] = designed as: OFF switch for flavin mononucleotide, no ligand
[4] = ligand present: flavin mononucleotide, designed as: OFF switch for flavin mononucleotide

Row | Sequence | apparent Kd [1] | apparent Kd [2] | apparent Kd [3] | apparent Kd [4]
1 | AAUUUAAUACAUGAGGAUCACCCAUGUAAAUUAAUUAAGAUCUAGGAUAUCAGCUCGAAUAGAGCUGAGAAGGAGAUCACAUGU | 17.4 nM | 15.1 nM | – | –
2 | UUUGUUUUGGUAGGAUAUACUUUUAUUUUCUCUUUCCUUACAUGAGGAUCACCCAUGUUUACAUUGUAGAAGGACCACUUUGUU | – | – | 20.8 nM | 18.8 nM
3 | AGUCGGAGCAGAGGAUAUUACAUGAGGAUCACCCAUGUAUGAACCAAUAGCUGGAAACAGCAAUGUAAGAAGGCUGCUCCGACA | – | – | 37.6 nM | 426 nM
4 | UUAUUUUUACAGAAGGUUUAAUAAUAUGUAUGAGAAGGAUAUGUAACAUGAGGAUCACCCAUGUUUUAUUUAUAUGAGGUUCGU | – | – | 15.3 nM | 12.5 nM
5 | UGGUACAUGGGAGGAUAUGGGUUGAUAACAUGAGGAUCACCCAUGUUAAAUAUCGCGAGAGCGAACUAGAAGGCCCAUGUACCU | 715 nM | 45.1 nM | – | –
6 | UUUUUAUGAGAGAAGGAGGACUUCAUGAGGAUCACCCAUGUGUUAGUACUUAGGAUAUUUAAUAACAUGAGGAUCACCCAUGUC | 51.1 nM | 48.6 nM | – | –
7 | AAUAUAAAGAGCUGGCUCAAUUUAACAUGAGGAUCACCCAUGUAGGAUAUCAGCACGAUAAGUGCUGAGAAGGACAUCCAGCUC | – | – | 16.7 nM | 36 nM
8 | AUUAUUUAUAGUUAUUGGUAUUUGACAGAAGGUGAAAGUGUCACAUGAGGAUCACCCAUGUUCUUCAAGGAUAUGUUGGUAUAC | 66.1 nM | 11.8 nM | – | –
9 | CCAGCGUAUGUGAGGAUAUGCUGGUCCUUGGAUCAGCAGAAGGCACAUGAGGAUCACCCAUGUGGAAUCGUUGG | – | – | 23.5 nM | 92.1 nM
10 | UCUAGACAUGAGGAUCACCCAUGUGAGGAUAUGAUGCGAUCGUCGAAAGACGAUAGCAUCAGAAGGCACGUAUG | – | – | 65.1 nM | 113 nM
11 | CAAAGUAGCACAGGAUAUCAUACAUGAGGAUCACCCAUGUCAAGAAGCAAAUGAGAAGGGUGCAGACGGUGUUGGAGCGGUUGC | 68.6 nM | 7.02 nM | – | –
12 | GAAAGGUCAGGAUAUACGUUAUGCUAGUGCUCGUACUAUAAGUAGAAGGGACAUGAGGAUCACCCAUGUGAUAA | – | – | 54.8 nM | 79.4 nM
13 | ACCUCGUCAGGAUAUCCUAUUAAUUGUUUCAUAUUUACGAUGGAGAAGGGACAUGAGGAUCACCCAUGUUGGUC | – | – | 35.5 nM | 58 nM
14 | CGGGCGCGAGGAUAUACAUGAGGAUCACCCAUGUAACGGGUUUGAAUCGGGCUUGCGUGUAGAAGGUGUGUUUG | – | – | 86 nM | 73.8 nM
15 | CGUAGGCCUCUCAACAUGAGGAUCACCCAUGUACGUGAAACGUAGGAUAUCACACAACUAAUGUGUGAGAAGGGCGCGCCGGAG | 126 nM | 124 nM | – | –
16 | GUUGGGUGUCAUGUCGCACAUGAGGAUCACCCAUGUAGGAGGUAGGAUAUCCACGAGAAACGAGAGGAGAAGGGCCAUUAGCGU | – | – | 19.2 nM | 23 nM
17 | AUAAUGCGAGGAUAUACAUGAGGAUCACCCAUGUAAUUCAAUCGGAGAGCCACAUUACGUAGAAGGUGCAUUAA | – | – | 17 nM | 23 nM
18 | ACUAAUUAGUGAGGAUAUACAUAAUUUAUAACUGUAGAAGGCACAAACCUCAAGACAUGAGGAUCACCCAUGUGGUAUAUAGAU | – | – | 169 nM | 388 nM
19 | UGUUGUAUUACAGGAUAUCUAGGAUUUUUAUUUAGAGAAGGGUAUUCACAUGAGGAUCACCCAUGUAUAUACGAGGAAGUUGUG | 40.2 nM | 41.3 nM | – | –
20 | CCGCCCUGAGGAUAUCCACCCUCAUACAUGAGGAUCACCCAUGUUCACCCUUGGGUUCCCGGAGAAGGCAGCUUUC | – | – | 347 nM | 393 nM
21 | AAUUAAUUAAUUAAGUACAUGAGGAUCACCCAUGUAAGUGAUCAGGAUAUCAGCUCGAUUAGAGCUGAGAAGGGAUCCAUGUAC | 531 nM | 303 nM | – | –
22 | CGUGCAAAUGUAGGAUAUGGUUAUCUAUGUCUAGUUACUAGACAUAGAUAACCAGAAGGACAUGAGGAUCACCCAUGUAGCACG | – | – | 6.7 nM | 21.6 nM
23 | CGCAACAUACAGAAGGAGUUAUUGAGAGGUUUACUAGGAUAUGUUCACAUGAGGAUCACCCAUGUCGUUUGGGAUUUUGUUGCG | – | – | 125 nM | 51.3 nM
24 | ACGCCCUGAGGAUAUCUUAUCCCGCACAUGAGGAUCACCCAUGUUCUCCUCCGGGCUCCGAGAGAAGGCAGGCCCA | – | – | 30.7 nM | 41.2 nM
25 | AAAGCGGGAUAGAAGGUCUGCUUGGUGUAUUACAUGAGGAUCACCCAUGUAGAAGGAUAUAUCUCAUUCUUGGGCUCACCCAAA | – | – | 208 nM | 367 nM
26 | GGACCAUAUCAGGAUAUGACUAGCUUCGGCUAGUCAGAAGGGAUGACAUGAGGAUCACCCAUGUGAUCAGGUCC | – | – | 42.1 nM | 50.5 nM
27 | GAUUGACAUGAGGAUCACCCAUGUGAGGAUAUCGGCUGGACCGUGUUGGCUUCCGUCUCGAGAAGGCGCAUAGG | – | – | 16 nM | 23.3 nM
28 | CACGCAUGUGGAGGAUAUGCAGUUAACAUUAGCGCAGAAGGCCACAUGAGGAUCACCCAUGUCCGGCAUUAGCCGAUGUUGAUC | – | – | 139 nM | 227 nM

From the EternaBench riboswitch data
